Experimental data as given in ChEMBL document CHEMBL5104125, “Copper chelating cyclic peptidomimetic inhibits Aβ fibrillogenesis” (RSC Med Chem, 2022).
Calls of active or inactive are those of the source. No cut-off for these calls is given here. Where a SMILES comes first, the peptide text is derived from it. [ ]: non-standard residue; d: D form. The star is where a group is joined. X1 = CCN(CC)c1ccc2c(-c3ccc(C(=O)*)cc3)c3ccc(N(CC)CC)cc3[o+]c2c1; Sar = CNCC(=O)O

How the values were obtained:
[1] = Cytotoxicity against mouse Neuro2a cells assessed as reduction in cell viability by MTT assay; type: toxicity, cell-based, N2a
Summary of the method: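 Neuro2a mouse neuronal cells treated with fluorescently labelled peptides; viability read by MTT after 24 h. IC50 calculated from linear regression of viability versus concentration.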

[2] = Drug uptake in mouse Neuro2a cells assessed as drug co-localization in cell at 100 uM in presence of MA.beta-RhB by confocal microscopy; type: ADME, cell-based; details: n2a
Summary of the method: (§1)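 Neuro2a cells treated with fluorescein- or Rhodamine B-labelled peptide at 100 μM, alone or together. Green and red fluorescence imaged in bright and dark field at 20×. Co-localization checked by confocal imaging at 63×, with green and red channels captured separately and then merged.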

[3] = Drug uptake in mouse Neuro2a cells assessed as drug internalization in cell membrane at 100 uM by confocal microscopy; type: ADME; details: n2a; summary of the method: as §1
Homo sapiens [4] = species on record: Homo sapiens; assay: Binding affinity to Rhodamine B labelled amyloid beta (9-21 residues) (unknown origin) assessed as increase in fluorescence intensity of Rhodamine B at 20 uM incubated for 24 hrs by FRET analysis (Rvb= 601 nm)
Summary of the method: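 FRET between fluorescein-labelled cyclic peptide (donor) and Rhodamine B-labelled Aβ9-21 model peptide (acceptor), mixed 1:1, ~20 μM each in PBS (50 mM, pH 7.4), incubated 24 h at 37 °C. Donor and mixture excited at 492 nm, acceptor alone at 567 nm; emission spectra recorded. Representative of several independent repeats.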

[5] = Drug uptake in mouse Neuro2a cells assessed as drug co-localization in cell at 100 uM in presence of PA19fCP-FI by confocal microscopy; type: ADME, cell-based; details: n2a; summary of the method: as §1
[6] = Drug uptake in mouse Neuro2a cells assessed as drug internalization in cytoplasm at 100 uM by confocal microscopy; type: ADME; details: n2a; summary of the method: as §1
[7] = target: Amyloid-beta precursor protein (Homo sapiens) (UniProt P05067); assay: Inhibition of amyloid beta (1 to 40) (unknown origin) aggregation assessed as reduction in beta sheet conformation at 2 M incubated for 6 days by circular dichroism analysis; details: time 6.0 day
[8] = target: Amyloid-beta precursor protein (Homo sapiens) (UniProt P05067); assay: Inhibition of Cu2+ induced amyloid beta (1 to 40) (unknown origin) aggregation assessed as reduction in fibrils at 80 uM incubated for 36 hrs in presence of CuSO4 by thioflavin S based fluorescence analysis; details: in the assay text read “thioflavin T” for “thioflavin S”
Summary of the method: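 Aβ1-40 (40 μM) with CuSO4 (40 μM) and test peptide (80 μM) in PBS pH 7.4, 37 °C, 36 h. ThT fluorescence read at ex 440 nm / em 485 nm, with ThT-plus-PBS reference subtracted. Mean of three independent experiments ± SD.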

[9] = target: Amyloid-beta precursor protein (Homo sapiens) (UniProt P05067); assay: Inhibition of amyloid beta (1 to 40) (unknown origin) aggregation at 0.5 M incubated for 6 days by thioflavin S based fluorescence analysis relative to control; details: time 6.0 day
[10] = Metal chelating activity assessed as compound-Zn2+ complex formation by measuring red shift at 1:1 ratio in presence of ZnCl2 by UV-Vis spectra analysis (Rvb= 265 nm)
[11] = target: Amyloid-beta precursor protein (Homo sapiens) (UniProt P05067); assay: Inhibition of amyloid beta (1 to 40) (unknown origin) aggregation assessed as reduction in fibrillar assembly at 2 M incubated for 6 days by TEM analysis; details: time 6.0 day
Summary of the method: (§2)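 Aβ1-40 (40 μM) co-incubated with 2-fold molar excess of peptide in PBS pH 7.4 at 37 °C for six days. TEM images (200 nm scale) and Congo red-stained birefringence images (20 μm scale) captured.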

[12] = Metal chelating activity assessed as compound-Cu2+ complex formation by measuring red shift at 2:1 ratio in presence of CuSO4 by UV-Vis spectra analysis (Rvb= 264 nm)
[13] = target: Amyloid-beta precursor protein (Homo sapiens) (UniProt P05067); assay: Inhibition of Cu2+ induced amyloid beta (1 to 40) (unknown origin) aggregation assessed as disapperance of fibrillar assembly at 80 uM incubated for 36 hrs by TEM analysis
Summary of the method: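 Aβ1-40 (40 μM) incubated with CuSO4 (40 μM) and test peptide (80 μM) in PBS pH 7.4 at 37 °C for 36 h, then imaged by TEM. Representative image from several repeats.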

[14] = target: Amyloid-beta precursor protein (Homo sapiens) (UniProt P05067); assay: Inhibition of amyloid beta (1 to 40) (unknown origin) aggregation assessed as bright green-gold birefringence at 2 M incubated for 6 days by Congo-red staining based image analysis; details: time 6.0 day; summary of the method: as §2
[15] = target: Amyloid-beta precursor protein (Homo sapiens) (UniProt P05067); assay: Inhibition of amyloid beta (1 to 40) (unknown origin) aggregation assessed as increase in size of off-target aggregated species at 80 uM incubated upto 24 hr by DLS analysis
Summary of the method: (§3)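 Aβ1-40 (40 μM) alone or with 2 equivalents of peptide, incubated at pH 7.4, 37 °C. DLS size distribution and TEM morphology (500 nm scale) recorded at 1, 6, 12 and 24 h.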

[16] = Metal chelating activity assessed as compound-Cu2+ complex formation by measuring deviation in g values at 1 to 2 M in presence of CuSO4 by electron spin resonance analysis; details: dose 1-2 M
Summary of the method: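 ESR spectra recorded at room temperature on Cu2+ solution (5 mM) alone and with 1- or 2-fold molar ratio of peptide; g values read.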

[17] = Metal chelating activity assessed as compound-Zn2+ complex formation by measuring red shift at 2:1 ratio in presence of ZnCl2 by UV-Vis spectra analysis (Rvb= 264 nm)
[18] = Metal chelating activity assessed as compound-Cu2+ complex formation by measuring red shift at 1:1 ratio in presence of CuSO4 by UV-Vis spectra analysis (Rvb= 265 nm)
[19] = target: Amyloid-beta precursor protein (Homo sapiens) (UniProt P05067); assay: Inhibition of amyloid beta (1 to 40) (unknown origin) aggregation assessed as off-pathway aggregated species at 80 uM incubated upto 24 hr by TEM analysis; details: TDE = time-dependent effect; summary of the method: as §3
[20] = target: Amyloid-beta precursor protein (Homo sapiens) (UniProt P05067); assay: Inhibition of amyloid beta (1 to 40) (unknown origin) aggregation at 2 M incubated for 6 days by thioflavin S based fluorescence analysis relative to control; details: time 6.0 day
Summary of the method: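 Aβ1-40 (40 μM) co-incubated with 0.5-, 1- or 2-fold molar excess of peptide in PBS pH 7.4 at 37 °C for six days; ThT fluorescence monitored over time. Experiment done thrice, with two sets per solution and three readings per set.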

Homo sapiens [21] = species on record: Homo sapiens; assay: Metal chelating activity assessed as extraction of Cu2+ from amyloid beta (1 to 40) (unknown origin)-Cu2+ complex by measuring fluorescence of Tyr10 at 80 uM incubated for 36 hrs by tyrosine intrinsic fluorescence assay
Summary of the method: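 Aβ1-40 (40 μM) in PBS (50 mM, pH 7.4), with Cu2+ added at 40 μM, then peptide at 80 μM (1:1:2). Tyr10 intrinsic fluorescence emission read at 308 nm and expressed as normalized fluorescence intensity.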

[22] = target: Amyloid-beta precursor protein (Homo sapiens) (UniProt P05067); assay: Inhibition of amyloid beta (1 to 40) (unknown origin) aggregation assessed as reduction in beta sheet conformation at 2 M incubated for 6 days by FTIR analysis; details: time 6.0 day
[23] = Metal chelating activity assessed as compound-Cu2+ complex formation by measuring exothermic event at 50 uM in presence of CuSO4 by isothermal titration calorimetry assay
Summary of the method: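 ITC at 27 °C in 20 mM Tris-HCl pH 7.4. Metal solution (1.5 mM) in the syringe was titrated into peptide (50 μM) in the cell over 30 injections. Heats of dilution of metal into buffer were subtracted. ΔH, ΔS, K and n were fitted with a sequential two-site binding model.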

[24] = target: Amyloid-beta precursor protein (Homo sapiens) (UniProt P05067); assay: Inhibition of amyloid beta (1 to 40) (unknown origin) aggregation at 1 M incubated for 6 days by thioflavin S based fluorescence analysis relative to control; details: time 6.0 day
Lipid bilayer = assay: Inhibition of membrane destabilization in carboxyfluorescein dye entrapped large unilamellar vesicle assessed as decrease in amyloid beta (1-40) induced carboxyfluorescein leakage upto 48 hrs by TEM analysis; details: in the assay text read “by fluorescence analysis” for “by TEM analysis”
Summary of the method: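 Carboxyfluorescein-loaded LUVs in PBS (50 mM) exposed to pre-incubated Aβ1-40 alone or Aβ1-40 with peptide (1:2). Final lipid 50 μM, Aβ1-40 2.5 μM (peptide:lipid 1:20), 37 °C. Dye leakage measured by fluorescence at intervals from 1 to 48 h; untreated LUV as control.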

Sequence of Amyloid-beta precursor protein (Homo sapiens) (P05067 whole entry): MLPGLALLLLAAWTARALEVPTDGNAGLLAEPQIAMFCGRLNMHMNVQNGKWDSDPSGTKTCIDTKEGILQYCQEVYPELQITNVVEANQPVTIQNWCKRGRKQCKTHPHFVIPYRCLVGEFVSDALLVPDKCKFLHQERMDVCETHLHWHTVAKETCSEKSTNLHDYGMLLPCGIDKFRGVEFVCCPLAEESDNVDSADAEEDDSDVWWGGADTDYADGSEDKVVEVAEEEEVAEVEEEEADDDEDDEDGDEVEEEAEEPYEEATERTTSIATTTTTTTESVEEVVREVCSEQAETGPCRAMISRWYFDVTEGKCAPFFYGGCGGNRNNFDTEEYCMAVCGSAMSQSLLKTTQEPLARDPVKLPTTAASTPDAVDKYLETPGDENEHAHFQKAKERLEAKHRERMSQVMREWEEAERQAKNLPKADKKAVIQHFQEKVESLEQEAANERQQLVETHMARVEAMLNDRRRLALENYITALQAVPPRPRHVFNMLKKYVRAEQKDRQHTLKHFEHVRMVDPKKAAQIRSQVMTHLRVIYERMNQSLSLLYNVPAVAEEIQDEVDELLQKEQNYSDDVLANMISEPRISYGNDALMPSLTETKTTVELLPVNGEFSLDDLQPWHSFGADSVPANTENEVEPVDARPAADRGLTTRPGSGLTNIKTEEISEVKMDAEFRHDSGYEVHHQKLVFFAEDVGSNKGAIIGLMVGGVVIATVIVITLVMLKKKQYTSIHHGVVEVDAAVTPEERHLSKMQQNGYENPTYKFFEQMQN

inhibition [7] [%]	inhibition [9] [%]	inhibition [11]	inhibition [14]	inhibition [20] [%]	inhibition [22] [%]	inhibition [24] [%]	SMILES	IC50 [1] [µM]	further results
							CC(C)C[C@@H]1NC(=O)[C@H](CCCCNC(=O)c2ccccn2)NC(=O)[C@H](CCCCNC(=S)Nc2ccc(-c3c4ccc(=O)cc-4oc4cc(O)ccc34)c(C(=O)O)c2)NC(=O)[C@H](CCC(N)=O)NC(=O)[C@H](C)NC(=O)[C@H](Cc2ccccc2)NC(=O)[C@@H](Cc2ccccc2)NC(=O)[C@H](C(C)C)NC1=O	200	Drug uptake [2]: Active; Drug uptake [3]: Active; OD (Homo sapiens [4]): 604 nm
							CCN(CC)c1ccc2c(-c3ccc(C(=O)N(C)CC(=O)NCC(=O)N[C@@H](Cc4ccc(O)cc4)C(=O)N[C@@H](CCC(=O)O)C(=O)N[C@H](C(=O)N[C@@H](Cc4c[nH]cn4)C(=O)N[C@@H](Cc4c[nH]cn4)C(=O)N[C@@H](CCC(N)=O)C(=O)N[C@@H](CCCCN)C(=O)N[C@@H](CC(C)C)C(=O)N[C@H](C(=O)N[C@@H](Cc4ccccc4)C(=O)N[C@@H](Cc4ccccc4)C(=O)N[C@@H](C)C(=O)NCC(N)=O)C(C)C)C(C)C)cc3)c3ccc(N(CC)CC)cc3[o+]c2c1 (X1-[Sar]GYEVHHQKLVFFAG-NH2)	150	Drug uptake [5]: Active; Drug uptake [6]: Active
85	32.4	Active	Active	85.6	85	52.6	CC(C)C[C@@H]1NC(=O)[C@H](CCCCNC(=O)c2ccccn2)NC(=O)[C@H](CCC(N)=O)NC(=O)[C@H](C)NC(=O)[C@H](Cc2ccccc2)NC(=O)[C@@H](Cc2ccccc2)NC(=O)[C@H](C(C)C)NC1=O		inhibition [8]: Active; OD [10]: 268 nm; OD [12]: 270 nm; inhibition [13]: Active; inhibition [15]: Active; Activity [16]: Active; OD [17]: 267 nm; OD [18]: 271 nm; inhibition [19]: Tde; Activity (Homo sapiens [21]): 84.3%; Activity [23]: Active; inhibition (Lipid bilayer): Active
74	25.2	Active	Active	73.7	74	47.9	CC(C)C[C@@H]1NC(=O)[C@H](CCCCN)NC(=O)[C@H](CCC(N)=O)NC(=O)[C@H](C)NC(=O)[C@H](Cc2ccccc2)NC(=O)[C@@H](Cc2ccccc2)NC(=O)[C@H](C(C)C)NC1=O		
	7.9			27.2		15.1	CC(=O)N[C@@H](CCCCN)C(=O)N[C@@H](CC(C)C)C(=O)N[C@H](C(=O)N[C@H](Cc1ccccc1)C(=O)N[C@@H](Cc1ccccc1)C(=O)N[C@@H](C)C(=O)N[C@@H](CCC(N)=O)C(=O)O)C(C)C		
